Consider nine compounds from ChEMBL document CHEMBL3046415, “Improved microwave-mediated synthesis of 3-(3-aryl-1,2,4-oxadiazol-5-yl)propionic acids and their larvicidal and fungal growth inhibitory properties” (2009).

Active and inactive are the calls of the source. The calls are words filed in the database; no cut-off is given here.

Common to all, as to format: functional
Assay [1] has as its system Fusarium verticillioides. As to the kind of experiment: Antifungal activity against Fusarium verticillioides assessed as growth inhibition at 2 ug/ml after 72 hr by disk diffusion test. The gist of the method: (§1)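 Strains from a university mycology culture collection, grown on PDA at 28 °C for 8–15 d until plates were covered. Mycelial disks ([…]) were cut from colony edges and placed on test plates. Ethylene glycol served as negative control. Plates were incubated at 28 °C for up to 72 h in triplicate. Percent inhibition was calculated from reduction in growth diameter.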
Background: In agar diffusion tests the substance spreads into inoculated agar from a disc or well.

Assay [2] relates to Fusarium verticillioides. Kind of assay: Antifungal activity against Fusarium verticillioides assessed as growth inhibition at 2 ug/ml after 48 hr by disk diffusion test. The gist of the method:
as §1

Assay [3] has as its system Fusarium solani. As to the kind of experiment: Antifungal activity against Fusarium solani assessed as growth inhibition at 2 ug/ml after 72 hr by disk diffusion test. To be noted: read-out: GI. The method in brief:
as §1

Assay [4] has as its system Fusarium decemcellulare. Kind of assay: Antifungal activity against Fusarium decemcellulare assessed as growth inhibition at 2 ug/ml after 72 hr by disk diffusion test. To be noted: read-out: GI. The method in brief: as §1
The subject of assay [5] is Fusarium lateritium. As to the kind of experiment: Antifungal activity against Fusarium lateritium assessed as growth inhibition at 2 ug/ml after 72 hr by disk diffusion test. To be noted: read-out: GI. The gist of the method:
as §1

`Cc1ccccc1-c1noc(CCC(=O)O)n1`: in assay [1], the “growth inhibition (GI)” value was “inactive”. For the same compound, in assay [2], the “growth inhibition (GI)” value was “Active”.

Turning to `O=C(O)CCc1nc(-c2ccc(Cl)cc2)no1`, the “growth inhibition (GI)” value in assay [1] was “inactive”. In assay [2], the “growth inhibition (GI)” value is “Active”. The inhibition of growth at 2 µg/mL amounted to 59.7% in assay [3] and 66% in assay [4].

In the case of `Cc1cccc(-c2noc(CCC(=O)O)n2)c1`, the “growth inhibition (GI)” value in assay [1] is “inactive”. In addition, the “growth inhibition (GI)” value in assay [2] was “Active”.

`O=C(O)CCc1nc(-c2ccccc2)no1`: the inhibition of growth at 2 µg/mL in assay [1] (read-out: GI) and in assay [2] (read-out: GI) was 52.8% throughout.

For the compound `COc1ccc(-c2noc(CCC(=O)O)n2)cc1`, the “growth inhibition (GI)” value in assay [1] was “inactive”. The “growth inhibition (GI)” value in assay [2] was “Active”. Besides, the inhibition of growth at 2 µg/mL in assay [5] came to 45.8%; in assay [4], 52.8%.

In the case of `Cc1ccc(-c2noc(CCC(=O)O)n2)cc1`, in assay [1], the “growth inhibition (GI)” value was “inactive”. Moreover, the “growth inhibition (GI)” value in assay [2] is “Active”.

Turning to `O=C(O)CCc1nc(-c2ccc(F)cc2)no1`, in assay [1], the “growth inhibition (GI)” value was “inactive”. Also, the “growth inhibition (GI)” value in assay [2] was “Active”. For the same compound, the inhibition of growth at 2 µg/mL in assay [5] was 43%.

As for `O=C(O)CCc1nc(-c2ccc(Br)cc2)no1`, the “growth inhibition (GI)” value in assay [1] was “inactive”. The “growth inhibition (GI)” value in assay [2] is “Active”.

Take `O=C(O)CCc1nc(-c2ccc([N+](=O)[O-])cc2)no1`: in assay [1], the “growth inhibition (GI)” value was “inactive”. In addition, in assay [2], the “growth inhibition (GI)” value was “Active”.
